These results are taken from ChEMBL document CHEMBL1135406, “Distribution of furamidine analogues in tumor cells: influence of the number of positive charges” (J Med Chem, 2002).

Broadly, the IC50 is the concentration that inhibits the measured activity by half.

This assay deals with B16. The assay is described as follows: Drug concentration required to inhibit B16 cell growth by 50% after 72 hours of incubation. Type of assay: functional, cell-based. The settings on record: Mus musculus, B16, 72 h. The method, boiled down:
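B16 murine melanoma cells grown in DMEM-glutaMAX with 10% FBS, penicillin and streptomycin, 37 °C, 5% CO2; harvested by trypsinization and plated 20 h before dosing. 2 × 10⁴ exponentially growing cells per well exposed to a range of drug concentrations for 72 h at 37 °C; MTS added for a further 3 h; absorbance read at 492 nm; IC50 = 50% growth inhibition.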
`c1cc(-c2ccc(-c3ccc(C4=NCCN4)cc3)o2)ccc1C1=NCCN1`: the midpoint of inhibition, the IC50, lay at 1.1 µM.

Turning to `N=C(N)c1ccc(-c2ccc(-c3ccc(C(=N)N)cc3)o2)cc1` [FURAMIDINE], the IC50 stood at 9.2 µM.

Turning to `CN(C)CCCC(=O)Nc1ccc(-c2ccc(-c3ccc(NC(=O)CCCN(C)C)cc3)o2)cc1`, the half-maximal inhibitory concentration (IC50) amounted to 2.3 µM. This IC50 is about 4-fold lower than that of the compound before. Under `N=C(N)c1ccc2[nH]c(-c3ccc(-c4ccc(N)cc4)o3)nc2c1` stands more than 100 µM. Under `CN(C)CCC/N=C(\N)c1ccc(-c2ccc(-c3nc4cc(/C(N)=N/CCCN(C)C)ccc4[nH]3)o2)cc1` stands more than 100 µM; under `COc1ccc(-c2ccc(-c3ccc(C(=N)N)cc3)o2)cc1`, 3.5 µM. On to `c1ccc2[nH]c(-c3ccc(-c4ccc(C5=NCCN5)cc4)o3)nc2c1`, for which inhibition was half-maximal at 8.6 µM (IC50).

As for `CN(C)CCC/N=C(\N)c1ccc(-c2ccc(-c3ccc(/C(N)=N/CCCN(C)C)cc3)o2)cc1`, the concentration for half-maximal inhibition (IC50) came out at 2.5 µM.

`N=C(N)c1ccc(-c2ccc(-c3nc4ccccc4[nH]3)o2)cc1` showed an IC50 of 51.4 µM. Compared with the last compound, the IC50 is about 21-fold higher. The compound `N=C(N)c1ccc(-c2ccc(-c3nc4cc(C(=N)N)ccc4[nH]3)o2)cc1` returned an IC50 of 43.2 µM.

The compound `COc1ccc(-c2ccc(-c3ccc(C4=NCCN4)cc3)o2)cc1` displayed an IC50 of 1.7 µM.
